Values after ≈ are worked out from the molar mass of the structure shown.
Columns and labels:
[1] = Selectivity index, ratio of IC50 for African green monkey Vero cells to IC50 for chloroquine-resistant Plasmodium falciparum Dd2; format: toxicity, cell-based; conditions: read-out: Ratio IC50
[2] = test system: Plasmodium falciparum; experiment: Antiplasmodial activity against chloroquine-sensitive Plasmodium falciparum 3D7 infected in human RBCs after 72 hrs by SYBR Green based parasite proliferation assay; format: functional, organism-based; conditions: 3D7, 72 h
Procedure, shortened: (§1)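 P. falciparum (3D7 or Dd2) grown in human O+ erythrocytes in RPMI 1640 with gentamicin, hypoxanthine, HEPES, bicarbonate, glucose, Albumax and 5% human serum. Gassed with 3% CO2, 1% O2, 96% N2 and held at 37°C. Parasites exposed to serial compound dilutions for 72 h. Parasite DNA increase read by SYBR Green fluorescence (ex 495, em 525 nm).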

[3] = Selectivity index, ratio of IC50 for African green monkey Vero cells to IC50 for chloroquine-sensitive Plasmodium falciparum 3D7; format: toxicity, cell-based; conditions: read-out: Ratio IC50
[4] = test system: Mycobacterium tuberculosis; experiment: Antimycobacterial activity against Mycobacterium tuberculosis H37Rv ATCC 27294 by microplate alamar blue assay; format: functional
Procedure, shortened: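 Mtb H37Rv tested in the microplate Alamar blue assay; rifampicin served as positive control.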

[5] = test system: Vero; experiment: Cytotoxicity against African green monkey Vero cells by MTS assay; format: cell-based; conditions: Chlorocebus sabaeus
[6] = test system: Plasmodium falciparum; experiment: Antiplasmodial activity against chloroquine-resistant Plasmodium falciparum Dd2 infected in human RBCs after 72 hrs by SYBR Green based parasite proliferation assay; format: functional, organism-based; conditions: Dd2, 72 h; procedure, shortened: as §1
[7] = Selectivity index, ratio of IC50 for African green monkey Vero cells to MIC for Mycobacterium tuberculosis H37Rv ATCC 27294; format: toxicity, cell-based; conditions: read-out: Selectivity Index

Row | SMILES | selectivity ratio [1] | IC50 [2] | selectivity ratio [3] | MIC [4] | IC50 [5] | IC50 [6] | selectivity ratio [7]
1 | C=C1CC[C@@]2(N=C=S)[C@H]3[C@H](CC[C@@H]2C)[C@@H](C)C[C@@H](CC(C)(C)N=C=S)[C@H]13 | > 9 | 11.8 µM | > 8 | 99.1 µM (≈ 38.5 µg/mL) | > 100 µM | 11.6 µM | > 1
2 | C=C1CC[C@@]2(N=C=[Se])[C@H]3[C@H](CC[C@@H]2C)[C@@H](C)C[C@@H](CC(C)(C)N=C=[Se])[C@H]13 | 7360 | 0.0025 µM | 19400 | 3.9 µM (≈ 1.88 µg/mL) | 48.6 µM | 0.0066 µM | 12.4
3 | [C-]#[N+]C(C)(C)C[C@@H]1C[C@H](C)[C@H]2CC[C@H](C)[C@@]3([N+]#[C-])CCC(=C)[C@@H]1[C@H]23 [DIISOCYANOAMPHILECTENE] | 32200 | – | 83100 | 9.8 µM (≈ 3.18 µg/mL) | – | 0.0031 µM | 10.2
4 | CO[C@H]1/C=C/O[C@@]2(C)Oc3c(C)c(O)c4c(O)c(c(/C=N/N5CCN(C)CC5)c(O)c4c3C2=O)NC(=O)/C(C)=C\C=C\[C@H](C)[C@H](O)[C@@H](C)[C@@H](O)[C@@H](C)[C@H](OC(C)=O)[C@@H]1C [RIFAMPIN] | – | – | – | 0.09 µM (≈ 0.0741 µg/mL) | > 100 µM | – | > 1100

From ChEMBL document CHEMBL3751681, “Natural product-based synthesis of novel anti-infective isothiocyanate- and isoselenocyanate-functionalized amphilectane diterpenes” (Bioorg Med Chem Lett, 2016)
